# This is a sample that favours compounds with a hit; in the whole collection about 2.3% have one here.
# Rpn11 inh = Rpn11 (PSMD14) deubiquitinase inhibitors, primary screen, biochemical, fluorescence polarization, uHTS | 26S proteasome non-ATPase regulatory subunit 14 (Homo sapiens), O00487 | human 26S proteasome, Ub4-pepOG fluorescence polarization; 20S core pre-blocked with epoxomicin | calls only at 20 µM | actives 0.59% (n = 360,000) | AID 588493, 2011;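 active = inhibition at 20 µM, scaled to each plate's controls, above about 33%, limit read from the data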
# CRFBP-R2 block = antagonists of CRF-BP/CRF-R2 complex, primary screen, cell-based, HEK293, calcium dye fluorescence, uHTS. inhibition, % at 11.8 µM. actives 0.59% (n = 350,000). CRF-induced calcium fluorescence;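 active = inhibition of the ligand-induced calcium signal above about 50% at the single tested concentration, limit read from the data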
# CRFR2-BP ag = agonists of CRF-BP/CRF-R2 complex, primary screen, cell-based, HEK293, calcium dye fluorescence, uHTS; CRF-binding protein / CRF receptor 2 complex (human); calcium dye fluorescence (FLIPR); percent of saturating CRF peptide response; activation, % at 13.2 µM; actives 0.46% (n = 350,000);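 active = activation of at least 50%, plus an integration ratio under a set limit after plate pattern correction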;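 also: plate controls were neutral control wells without compound for no effect and CRF at EC100 for full effect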
# TPT1 inh = Candida albicans TPT1 enzyme inhibitors, primary screen, biochemical, fluorescence polarization. tRNA 2'-phosphotransferase TPT1 (Candida albicans SC5314). recombinant caTPT1, FP RNA substrate dephosphorylation. inhibition, % at 5 µM. actives 0.81% (n = 300,000);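 active = inhibition above the mean of all tested compounds plus 3 SD, set per screening campaign, cut at about 24% in these data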;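 also: plate controls were DMSO alone for no effect and ferristatin control at 100 nM for full effect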
# CSN deneddyl inh = inhibitors of CSN-mediated cullin deneddylation, primary screen, biochemical, fluorescence polarization, uHTS. COP9 signalosome complex subunit 5 (Homo sapiens), Q92905. Purified CSN, SCF-Nedd8-OG deneddylation. inhibition, % at 12.5 µM. actives 0.38% (n = 360,000). AID 651999, 2013;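 active = pattern-corrected inhibition above about 35%, with an unprinted fluorescence ratio check between 0.5 and 1.5, limit read from the data, passing the limit was not always enough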;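 also: 0% = enzyme with substrate and 100% = substrate without enzyme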
# Target sequence (Q92905 whole entry, looked up, one chain of several): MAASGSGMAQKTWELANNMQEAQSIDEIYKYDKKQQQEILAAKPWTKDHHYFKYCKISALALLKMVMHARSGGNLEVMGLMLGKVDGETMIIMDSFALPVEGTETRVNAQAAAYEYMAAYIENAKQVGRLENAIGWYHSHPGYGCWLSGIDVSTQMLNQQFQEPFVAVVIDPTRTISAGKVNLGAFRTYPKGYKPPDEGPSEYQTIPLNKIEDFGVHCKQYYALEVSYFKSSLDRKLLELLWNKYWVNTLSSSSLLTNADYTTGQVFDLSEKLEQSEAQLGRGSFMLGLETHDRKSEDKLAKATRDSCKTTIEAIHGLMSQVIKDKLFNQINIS
#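 Material: purified human Csn5 enzyme expressed in HEK293T cells / Medium: Tris buffer pH 7.5, NaCl, DTT, Tween-20, trehalose, ovalbumin / Compound dosing: 12.5 µM single point / Schedule: 90 min incubation of compound, enzyme and substrate at room temperature / Signal: fluorescence polarization of the substrate / Control set: no-enzyme wells high, enzyme-with-substrate wells low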
# HNF4A DNA FP = change in binding of human HNF4A to DNA, primary screen, biochemical, fluorescence polarization, FITC-DNA. Hepatocyte nuclear factor 4-alpha (Homo sapiens), P41235. 1 h. activity change, % at 10 µM. actives 0.3% (n = 360,000). AID 1224865, 2016; in the data active = activity change above about 30%, passing the limit was not always enough
# Starred values were filed as active, the others as inactive; i = inactive; / = no result shown.
SMILES,Rpn11 inh,CRFBP-R2 block,CRFR2-BP ag,TPT1 inh,CSN deneddyl inh,HNF4A DNA FP
COc1cccc(NS(=O)(=O)c2ccc3c(c2)NC(=O)CC(=O)N3)c1,i,1,2,-2,3,-3
COC(=O)C(NC(=O)c1ccc(F)cc1)(Nc1ncc(S(=O)(=O)c2ccc([N+](=O)[O-])cc2)s1)C(F)(F)F (stereo not given),i,58*,-5,1,1,1
Cn1c(=O)c2[nH]c(-c3ccccc3Cl)c(O)c2n(C)c1=O,i,-14,55*,-30,-4,0
CSCC[C@H](NC(=O)c1cccc(S(=O)(=O)N2CCN(C)CC2)c1)c1nc2ccccc2[nH]1,i,-27,71*,/,-5,5
CC(=O)Nc1cc(NC(C)=O)cc(C(=O)OCC(=O)c2ccc3c(c2)NC(=O)CO3)c1,i,6,-1,-3,-2,7
COc1cc(/C=C2/C(=O)NN(c3cccc(C)c3)C2=O)cc([N+](=O)[O-])c1O,i,-3,-2,6,6,-14
O=C(Nc1ccc(C(=O)N2CCOCC2)cc1)c1ccccc1,i,2,1,/,-2,-1
Cc1ccc(OCn2c(=O)sc3ccccc32)cc1,i,55*,-2,0,-5,6
CC(C)COc1ccc(CNC(=S)Nc2ccccc2)cc1Cl,i,107*,4,-2,-4,-3
OC(COCc1ccccc1)CN1CCCC1 (stereo not given),i,4,-1,2,37*,4
COc1ccc(-c2nc3ccc(N4CCCC4)cc3c(=O)[nH]2)cc1OC,i,-15,-1,0,113*,7
Cc1c(OCC(=O)NCCCN2CCOCC2)ccc2c3c(c(=O)oc12)CCCC3,i,-8,1,-2,0,-1
O=C(NCc1ccc(F)cc1)C1CCCN(S(=O)(=O)c2ccc(Br)s2)C1 (stereo not given),i,2,1,-6,1,2
CN1CCN(C(=O)CN(C2CCCCC2)S(=O)(=O)c2ccccc2)CC1,i,4,0,/,-1,-2
CCC(=O)OC1(C)C(=O)C=C2C=C(c3ccsc3)OC=C2C1=O (stereo not given),i,46,1,13,26,8
CCCCNC(=S)N(CCO)Cc1cc2cc3c(cc2[nH]c1=O)OCCO3,i,-8,1,-2,1,0
COc1ccc2sc(-c3ccc(S(C)(=O)=O)cc3)c(C(=O)NCCc3c[nH]c4ccccc34)c2c1,i,63*,-1,/,-5,1
CCN1CCN(Cc2c(O)ccc3c2O/C(=C\c2ccc(C)cc2)C3=O)CC1,i,-54,54*,19,2,2
CN(C(=O)CCS(=O)(=O)c1ccc2c(c1)oc(=O)n2C)C1CCCCC1,i,68*,-1,0,-3,2
CC(=O)OCC(OC(C)=O)C(OC(C)=O)C(OC(C)=O)C(=O)Nc1ccc(C)cc1C (stereo not given),i,1,-1,4,-2,0
COc1ccc(N2CCN(C(=O)c3ccc(CSc4ccccc4)cc3)CC2)cc1,i,34,1,0,-13,-2
CC(=O)Oc1oc(-c2ccccc2)nc1C=Nc1ccc(N(C)C)cc1,i,2,1,8,6,0
O=C(N/N=C/c1ccc(O)c(O)c1)c1ccc(CSc2cccc3cccnc23)cc1,i,77*,-1,0,-2,-3
O=C(NC(=S)NCC1CCCO1)C(c1ccccc1)c1ccccc1 (stereo not given),i,55*,2,-3,-3,4
C=CCn1c(O)c(C(CC)=Nc2ccccc2NC(=O)CC)c(=O)[nH]c1=O,i,76*,-1,1,-2,3
SMILES,Rpn11 inh,CRFBP-R2 block,CRFR2-BP ag,TPT1 inh,CSN deneddyl inh,HNF4A DNA FP
CC(=O)OCCn1c2nc(=O)[nH]c(=O)c-2nc2cc(C)c(C)cc21,i,-160,203*,/,-76,-99
O=C(COc1ccccc1C(=O)c1cnn(-c2ccccc2)c1)Nc1ccc2ccccc2c1,i,141*,15,0,-18,1
CC1=CC(C)C2C(=O)N(CCCN(C)C)C(=O)C2C1 (stereo not given),i,1,0,1,0,-1
Cn1c2c(c(=O)n(C)c1=O)C(C(F)(F)F)(C(F)(F)F)N=C(CCC1CCCCC1)N2,i,-13,3,1,54*,-2
CCCCC(C(=O)O)C(C)CC(=O)Nc1nncs1 (stereo not given),i,77*,3,-2,0,-4
CCOC(=O)c1c(N)sc(C(=O)N2CCCCC2)c1C,i,61*,0,-3,-4,-1
CC(C)C[C@@H](CC#N)N1CCN(CCc2ccccc2)CCC1=O,i,4,-1,-4,-5,3
O=C(NC1CCCCC1)N1CCCC(c2nc3ccccc3[nH]2)C1 (stereo not given),i,-17,3,0,2,5
COc1ccccc1/C=C1\SC(=S)N(NS(=O)(=O)c2ccccc2)C1=O,i,11,0,-1,6,-1
CCCN1Cc2cccc(C(=O)NCc3cccs3)c2C1=O,i,58*,1,-1,5,2
Cc1c(Cl)cnc(NC(=O)COC(=O)c2ccc3ncsc3c2)c1Cl,i,3,0,4,12,0
CC(=O)N/N=C/c1cc(C(C)C)cc(/C=N/NC(C)=O)c1O,i,-47,92*,-56,-24,-39
Cc1cccc(C)c1NC(=O)CNC(=O)C(NC(=O)c1ccc(C(C)(C)C)cc1)C(C)C (stereo not given),i,12,-1,-1,-11,-1
COc1cc(C(=O)NNC(=S)NC(=O)c2ccccc2C)cc(OC)c1OC,i,8,20,-1,-14,-3
Cc1c(CCC(=O)O)c(=O)n2c([nH]c3ccccc32)c1C#N,i,5,-1,-2,11,-2
COc1ccc(NC2CCCN(C(=O)c3csc(C(C)C)n3)C2)cc1OC (stereo not given),i,0,0,-2,-1,-4
